Active and inactive are the calls of the source. The rule behind the calls is not given here.
What was measured:
[1] = Lipophilicity index (Rm) (HPLC); type: physicochemical
[2] = Base strength is expressed as pKa, determined in water at 25 degrees Centigrade by spectrophotometric method.; type: physicochemical
[3] = test system: HCT-8; experiment: Inhibition of human colon tumor (HCT-8) cell growth in culture; type: functional, cell-based
Summary of the method: (§1)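 IC50 is the drug concentration, in nM, that inhibits growth of the cultured cell line by 50%.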

[4] = test system: L1210; experiment: Inhibition murine leukemia L1210 cell growth in culture; type: functional, cell-based; settings: Mus musculus; summary of the method: as §1
[5] = test system: P388; experiment: (§2) Percentage increase in life span of tumor bearing animals compared to non treated, tumor-bearing controls when treated at the optimal dose of 30 mg/kg/day intraperitoneally; type: functional; settings: Mus musculus, P388, ip; route intraperitoneal
[6] = Selectivity ratio of IC50 of HCT to IC50 of L1210 cell lines; type: functional
[7] = test system: Lewis lung carcinoma cell line; experiment: Percentage increase in life span of tumor bearing animals compared to non treated, tumor-bearing controls when treated at the optimal dose of 20 mg/kg/day ip (LL); type: functional, organism-based; settings: Mus musculus
[8] = test system: P388; experiment: Percentage increase in life span of tumor bearing animals compared to non treated, tumor-bearing controls when treated at the optimal dose of 13.3 mg/kg/day ip (P388); type: functional; settings: Mus musculus, route intraperitoneal
[9] = test system: Lewis lung carcinoma cell line; experiment: (§3) Percentage increase in life span of compound-treated, tumor bearing animals compared to non treated, tumor-bearing controls when treated at the optimal dose of 100 mg/kg; type: functional; settings: Mus musculus
[10] = test system: P388; experiment: as §3; type: functional; settings: Mus musculus
[11] = test system: Lewis lung carcinoma cell line; experiment: (§4) Percentage increase in life span of tumor bearing animals compared to non treated, tumor-bearing controls when treated at the optimal dose of 100 mg/kg/day intraperitoneally; type: functional; settings: Mus musculus, ip, route intraperitoneal
[12] = test system: P388; experiment: as §4; type: functional; settings: Mus musculus, P388, ip; route intraperitoneal
[13] = test system: P388; experiment: Percentage increase in life span of tumor bearing animals compared to non treated, tumor-bearing controls when treated at the optimal dose of 150 mg/kg/day intraperitoneally; IA denotes inactive; type: functional, organism-based; settings: Mus musculus
Summary of the method: (§5)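 Drug was given ip in 0.1 mL 30% v/v ethanol/water. For P388, 10^6 cells were inoculated ip and dosing was on days 1, 5 and 9, with >20% significant. For Lewis lung, 10^6 cells were inoculated iv and dosing was on days 5, 9 and 13, with >40% significant. The read-out is % lifespan increase over untreated controls.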

[14] = test system: Lewis lung carcinoma cell line; experiment: (§6) Percentage increase in life span of tumor bearing animals compared to non treated, tumor-bearing controls when treated at the optimal dose of 65 mg/kg/day intraperitoneally; type: functional; settings: Mus musculus, ip, route intraperitoneal
[15] = test system: P388; experiment: as §6; type: functional; settings: Mus musculus, P388, ip; route intraperitoneal
[16] = test system: Lewis lung carcinoma cell line; experiment: Percentage increase in life span of tumor bearing animals compared to non treated, tumor-bearing controls when treated at the optimal dose of 100 mg/kg/day intraperitoneally; IA denotes inactive; type: functional, organism-based; settings: Mus musculus; summary of the method: as §5
[17] = test system: P388; experiment: Percentage increase in life span of tumor bearing animals compared to non treated, tumor-bearing controls when treated at the optimal dose of 225 mg/kg/day intraperitoneally; IA denotes inactive; type: functional, organism-based; settings: Mus musculus; summary of the method: as §5
[18] = test system: Lewis lung carcinoma cell line; experiment: (§7) Percentage increase in life span of tumor bearing animals compared to non treated, tumor-bearing controls when treated at the optimal dose of 65 mg/kg/day intraperitoneally; IA denotes inactive; type: functional, organism-based; settings: Mus musculus; summary of the method: as §5
[19] = test system: P388; experiment: as §7; type: functional, organism-based; settings: Mus musculus; summary of the method: as §5
[20] = test system: Lewis lung carcinoma cell line; experiment: (§8) Percentage increase in life span of tumor bearing animals compared to non treated, tumor-bearing controls when treated at the optimal dose of 150 mg/kg/day intraperitoneally; type: functional; settings: Mus musculus, ip, route intraperitoneal
[21] = test system: P388; experiment: as §8; type: functional; settings: Mus musculus, P388, ip; route intraperitoneal
[22] = test system: P388; experiment: Percent increase in life span of P388 cells compared to non treated, tumor-bearing controls when treated at the optimal dose of 225 mg/kg/day; IA denotes inactive; type: functional, organism-based; settings: Mus musculus
[23] = test system: Lewis lung carcinoma cell line; experiment: as §2; type: functional; settings: Mus musculus, ip, route intraperitoneal
[24] = test system: Lewis lung carcinoma cell line; experiment: Percentage increase in life span of tumor bearing animals compared to non treated, tumor-bearing controls when treated at the optimal dose of 4.5 mg/kg/day intraperitoneally; IA denotes inactive; type: functional, organism-based; settings: Mus musculus; summary of the method: as §5
[25] = test system: P388; experiment: Percentage increase in life span of tumor bearing animals compared to non treated, tumor-bearing controls when treated at the optimal dose of 4.5 mg/kg/day intraperitoneally; type: functional; settings: Mus musculus, P388, ip; route intraperitoneal
[26] = test system: Nucleic Acid; experiment: Binding constant to poly(dA-dT)DNA by ethidium bromide displacement; type: nucleic-acid assay
Summary of the method: (§9)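 Association constants derived from the drug concentration displacing 50% of bound ethidium from the polynucleotide, assuming competitive binding of drug and ethidium to DNA.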

[27] = test system: Nucleic Acid; experiment: Binding constant to poly(dG-dC)DNA by ethidium bromide displacement; type: nucleic-acid assay; summary of the method: as §9
[28] = test system: P388; experiment: Percent increase in life span of P388 tumor bearing animals compared to non treated, tumor-bearing controls when treated at the optimal dose of 150 mg/kg/day; IA denotes inactive; type: functional, organism-based; settings: Mus musculus
[29] = test system: P388; experiment: Percentage increase in life span of tumor (P388 cells) bearing animals compared to non treated, tumor-bearing controls when treated at the optimal dose of 45 mg/kg/day; IA denotes inactive; type: functional, organism-based; settings: Mus musculus

## COc1ccc(C(=O)NCCN(C)C)c2nc3ccccc3cc12.Cl.Cl
[1]
  Rm: -0.13
[2]
  pKa: 3.81
[3]
  IC50: 115 nM
[4]
  IC50: 8.8 nM
[5]
  ILS at 30 mg/kg/day: 205%
[6]
  Ratio: 13.1

## Cl.Cl.O=C(NCCNCCO)c1cccc2cc3ccccc3nc12
[1]
  Rm: -0.22
[3]
  IC50: 1800 nM
[4]
  IC50: 240 nM
[7]
  ILS: inactive
[8]
  ILS at 13.3 mg/kg/day: 22%
[6]
  Ratio: 7.5

## Cc1ccc2cc3cccc(C(=O)NCCN(C)C)c3nc2c1.Cl.Cl
[1]
  Rm: -0.1
[3]
  IC50: 658 nM
[4]
  IC50: 121 nM
[9]
  ILS at 100 mg/kg: 106%
[10]
  ILS at 100 mg/kg: 82%
[6]
  Ratio: 5.4 Ratio

## CN(C)CCCCNC(=O)c1cccc2cc3ccccc3nc12.Cl
[1]
  Rm: 0.01
[3]
  IC50: 930 nM
[4]
  IC50: 160 nM
[11]
  ILS at 100 mg/kg/day: 100%
[12]
  ILS at 100 mg/kg/day: 143%
[6]
  Ratio: 5.8

## CN(C)CCNC(=O)c1ccc2cc3ccccc3nc2c1.Cl.Cl
[1]
  Rm: -0.53
[2]
  pKa: 3.94
[4]
  IC50: 8100 nM
[13]
  ILS: inactive

## CN(C)CCNC(=O)c1cccc2cc3c(Cl)cccc3nc12.Cl.Cl.Cl
[1]
  Rm: 0.01
[3]
  IC50: 790 nM
[4]
  IC50: 160 nM
[14]
  ILS at 65 mg/kg/day: 63%
[15]
  ILS at 65 mg/kg/day: 102%
[6]
  Ratio: 4.9

## Cc1ccc2cc3ccccc3nc2c1C(=O)NCCN(C)C.Cl.Cl
[1]
  Rm: -0.21
[4]
  IC50: 12700 nM
[16]
  ILS: inactive
[17]
  ILS: inactive

## CNCCNC(=O)c1cccc2cc3ccccc3nc12.Cl.Cl
[1]
  Rm: -0.27
[3]
  IC50: 620 nM
[4]
  IC50: 240 nM
[18]
  ILS: inactive
[19]
  ILS: inactive
[6]
  Ratio: 2.6

## COc1ccc2nc3c(C(=O)NCCN(C)C)cccc3cc2c1.Cl.Cl
[1]
  Rm: -0.22
[2]
  pKa: 3.54
[3]
  IC50: 1700 nM
[4]
  IC50: 640 nM
[20]
  ILS at 150 mg/kg/day: 46%
[21]
  ILS at 150 mg/kg/day: 91%
[6]
  Ratio: 2.7

## CN(C)CCCNC(=O)c1cccc2cc3ccccc3nc12.Cl.Cl
[1]
  Rm: -0.1
[3]
  IC50: 2900 nM
[4]
  IC50: 370 nM
[20]
  ILS at 150 mg/kg/day: 84%
[21]
  ILS at 150 mg/kg/day: 118%
[6]
  Ratio: 7.8

## CN(C)CCNC(=O)c1cc(Cl)cc2cc3ccccc3nc12.Cl.Cl
[1]
  Rm: 0.03
[3]
  IC50: 440 nM
[4]
  IC50: 31 nM
[11]
  ILS at 100 mg/kg/day: 219%
[12]
  ILS at 100 mg/kg/day: 62%
[6]
  Ratio: 14.2

## CN(C)CCNC(=O)c1ccc2nc3ccccc3cc2c1.Cl.Cl
[1]
  Rm: -0.57
[2]
  pKa: 4.37
[4]
  IC50: 9300 nM
[22]
  ILS: inactive

## Cc1ccc2nc3c(C(=O)NCCN(C)C)cccc3cc2c1.Cl.Cl
[1]
  Rm: -0.05
[3]
  IC50: 1240 nM
[4]
  IC50: 200 nM
[20]
  ILS at 150 mg/kg/day: 85%
[12]
  ILS at 100 mg/kg/day: 68%
[6]
  Ratio: 6.2

## Cc1cc(C(=O)NCCN(C)C)c2nc3ccccc3cc2c1.Cl.Cl
[1]
  Rm: -0.04
[3]
  IC50: 657 nM
[4]
  IC50: 130 nM
[20]
  ILS at 150 mg/kg/day: 33%
[12]
  ILS at 100 mg/kg/day: 120%
[6]
  Ratio: 5.1

## CN(C)CCNC(=O)c1cccc2cc3ccc(Cl)cc3nc12.Cl
[1]
  Rm: -0.06
[3]
  IC50: 350 nM
[4]
  IC50: 6.4 nM
[14]
  ILS at 65 mg/kg/day: 91%
[6]
  Ratio: 54

## Cc1cccc2cc3cccc(C(=O)NCCN(C)C)c3nc12.Cl.Cl
[1]
  Rm: -0.17
[3]
  IC50: 54 nM
[4]
  IC50: 4.3 nM
[23]
  ILS at 30 mg/kg/day: 120%
[5]
  ILS at 30 mg/kg/day: 87%
[6]
  Ratio: 12.6

## CCN(CC)CCNC(=O)c1cccc2cc3ccccc3nc12.Cl.Cl
[1]
  Rm: 0.17
[4]
  IC50: 630 nM
[20]
  ILS at 150 mg/kg/day: 62%
[21]
  ILS at 150 mg/kg/day: 61%

## CN(C)CCNC(=O)c1cccc2c(N)c3ccccc3nc12
[1]
  Rm: -1.11
[3]
  IC50: 55 nM
[24]
  ILS: inactive
[25]
  ILS at 4.5 mg/kg/day: 98%
[6]
  Ratio: 3.7

## CN(C)CCNC(=O)c1ccc(Cl)c2cc3ccccc3nc12.Cl.Cl
[1]
  Rm: 0.04
[3]
  IC50: 370 nM
[4]
  IC50: 33 nM
[11]
  ILS at 100 mg/kg/day: 120%
[12]
  ILS at 100 mg/kg/day: 110%
[6]
  Ratio: 11.2

## CN(C)CCNC(=O)c1cccc2cc3cc(Cl)ccc3nc12.Cl.Cl
[1]
  Rm: -0.03
[3]
  IC50: 610 nM
[4]
  IC50: 250 nM
[11]
  ILS at 100 mg/kg/day: 94%
[12]
  ILS at 100 mg/kg/day: 106%
[6]
  Ratio: 2.4

## Cc1ccc(C(=O)NCCN(C)C)c2nc3ccccc3cc12.Cl.Cl
[1]
  Rm: 0.1
[3]
  IC50: 400 nM
[4]
  IC50: 37 nM
[12]
  ILS at 100 mg/kg/day: 71%
[6]
  Ratio: 10.8

## CN(C)CCNC(=O)c1cccc2nc3ccccc3cc12.Cl.Cl
[1]
  Rm: -0.56
[2]
  pKa: 4.24
[26]
  Log K: 6.87
[27]
  Log K: 7.7
[4]
  IC50: 17900 nM
[28]
  ILS: inactive

## COc1ccc2cc3cccc(C(=O)NCCN(C)C)c3nc2c1.Cl.Cl
[1]
  Rm: -0.47
[2]
  pKa: 4.59
[3]
  IC50: 470 nM
[4]
  IC50: 210 nM
[11]
  ILS at 100 mg/kg/day: 85%
[6]
  Ratio: 2.2

## Cc1c2ccccc2nc2c(C(=O)NCCN(C)C)cccc12.Cl.Cl
[1]
  Rm: -0.33
[2]
  pKa: 4.34
[3]
  IC50: 160 nM
[4]
  IC50: 150 nM
[29]
  IA: inactive
[6]
  Ratio: 1.1

## COc1cc(C(=O)NCCN(C)C)c2nc3ccccc3cc2c1.Cl.Cl
[1]
  Rm: -0.13
[2]
  pKa: 3.34
[3]
  IC50: 720 nM
[4]
  IC50: 30 nM
[11]
  ILS at 100 mg/kg/day: 105%
[12]
  ILS at 100 mg/kg/day: 99%
[6]
  Ratio: 24

## COc1cccc2nc3c(C(=O)NCCN(C)C)cccc3cc12.Cl
[1]
  Rm: -0.12
[2]
  pKa: 3.82
[3]
  IC50: 520 nM
[4]
  IC50: 58 nM
[11]
  ILS at 100 mg/kg/day: 66%
[12]
  ILS at 100 mg/kg/day: 128%
[6]
  Ratio: 9

From ChEMBL document CHEMBL1123878, “Potential antitumor agents. 50. In vivo solid-tumor activity of derivatives of N-[2-(dimethylamino)ethyl]acridine-4-carboxamide” (J Med Chem, 1987)
